From ChEMBL document CHEMBL1126933, “Syntheses and biological activities of potent potassium channel openers derived from (+/-)-2-oxo-1-pyridin-3-yl-cyclohexanecarbothioic acid methylamide: new potassium channel openers” (1993)

Species on record: Rattus norvegicus
Experiment: In vitro relaxation of de-endothelialized rat aortic strips toned with 20 mM KCl
Assay type: functional
Conditions: Aorta
Summary of the method: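 Rat aortic rings cut into transverse strips, endothelium removed by gentle rubbing. Strips held in Krebs bicarbonate buffer at 37 °C, gassed with 95% O2/5% CO2, isometric tension recorded. Equilibrated 90 min at 2 g resting tension, then contracted with 20 mmol KCl. At maximal contraction, relaxation measured by cumulative concentration-response, each next concentration added once the previous one reached maximal effect.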

CNC(=S)[C@@]1(c2cccnc2)CCCC[S+]1[O-] (some centres undefined) gave an IC90 of 400 nM.

Molecule C/N=C(/S)[C@@]1(c2cccnc2)CCCC[C@@H]1CCO has an IC90 of 1700 nM.

Molecule C/N=C(/S)[C@@]1(c2cccnc2)CCCC[C@@H]1CCNC(=O)c1ccccc1 has an IC90 of 300 nM.

Molecule C/N=C(/S)C1(c2cccnc2)CCCCC1=O (centres undefined) has an IC90 of 800 nM.

C/N=C(/S)[C@@]1(c2cccnc2)CCCC[C@@H]1CCNC(=O)c1ccc(F)cc1 showed an IC90 of 500 nM.

For C/N=C(/S)C1(c2cccnc2)CCCC/C1=C\CSc1ccccc1 (centres undefined), the IC90 was 3 nM.

Work on C/N=C(/S)[C@@]1(c2cccnc2)CCCC[C@@H]1CCNS(C)(=O)=O yielded an IC90 of 170 nM.

Molecule C/N=C(/NCC[C@H]1CCCC[C@@]1(/C(S)=N\C)c1cccnc1)NS(=O)(=O)c1ccccc1 has an IC90 of 300 nM.

Molecule C/N=C(/S)[C@@]1(c2cccnc2)CCCC[C@@H]1C/C=N/OCc1ccccc1 has an IC90 of 30 nM.

Molecule C/N=C(/S)[C@@]1(c2cccnc2)CCCC[C@@H]1CCOC(=O)c1ccc(F)cc1 has an IC90 of 100 nM.

Work on C/N=C(/S)[C@@]1(c2cccnc2)CCCC[C@@H]1CCNS(=O)(=O)c1cccs1 yielded an IC90 of 1 nM.

With C/N=C(/S)[C@@]1(c2cccnc2)CCCC[C@@H]1CCNS(=O)(=O)c1ccc(Cl)cc1 the IC90 was 30 nM.

C/N=C(/S)[C@@]1(c2cccnc2)CCCC[C@@H]1CCNC(=O)Cc1ccccc1 showed an IC90 of 300 nM.

C/N=C(/S)[C@@]1(c2cccnc2)CCCC[C@@H]1CCNS(=O)(=O)c1ccc([N+](=O)[O-])cc1 was tested, and the IC90 was 300 nM.

For CNC(=S)[C@@]1(c2cccnc2)CCCC[C@@H]1CCNS(=O)(=O)c1ccc(OC)cc1, the IC90 was 300 nM.

C/N=C(/S)[C@@]1(c2cccnc2)CCCC[C@@H]1CCN1C(=O)COCC1=O gave an IC90 of 100 nM.

C/N=C(/S)[C@@]1(c2cccnc2)CCCC[C@@H]1CCNS(=O)(=O)c1cccnc1 showed an IC90 of 3 nM.

C/N=C(/S)C1(c2cccnc2)CCCC/C1=C\COc1ccc(O)cc1 (centres undefined) was tested, and the IC90 was 300 nM.

With C/N=C(/S)[C@@]1(c2cccnc2)CCCC[C@@H]1CCNS(=O)(=O)c1ccccc1 the IC90 was 0.3 nM.

C/N=C(/S)[C@@]1(c2cccnc2)CCCC[C@@H]1CCNS(=O)(=O)c1ccc(F)cc1 gave an IC90 of 7 nM.

In the case of C/N=C(/S)[C@@]1(c2cccnc2)CCCC[C@@H]1CC#N, the IC90 is reported as 300 nM.

In the case of C/N=C(/NCC[C@H]1CCCC[C@@]1(/C(S)=N\C)c1cccnc1)NS(C)(=O)=O, the IC90 is reported as 30 nM.

For C/N=C(/S)C1(c2cccnc2)CCCC/C1=C\C=O (centres undefined), the IC90 was 8000 nM.

Work on CNC(=S)[C@@]1(c2cccnc2)CCCC[C@@H]1CC(=O)OC yielded an IC90 of 300 nM.

C/N=C(/S)C1(c2cccnc2)CCCC/C1=C\C=N\OCC(O)CO (centres undefined) showed an IC90 of 3000 nM.

C/N=C(/S)[C@@]1(c2cccnc2)CCCC[C@@H]1CCNC(C)=O gave an IC90 of 130 nM.

For C/N=C(/S)C1(c2cccnc2)CCCC/C1=C\C#N (centres undefined), the IC90 was 10000 nM.

Work on C/N=C(/S)[C@@]1(c2cccnc2)CCCC[C@@H]1CCNc1ccccc1 yielded an IC90 of 3 nM.

C/N=C(/S)[C@@]1(c2cccnc2)CCCC[C@@H]1CCN showed an IC90 of 10000 nM.

Molecule C/N=C(/S)[C@@]1(c2cccnc2)CCCC[C@@H]1CCNS(=O)(=O)c1ccc(F)c(F)c1 has an IC90 of 10 nM.

With C/N=C(/S)[C@@]1(c2cccnc2)CCCC[C@@H]1CCNC(=O)C(C)C the IC90 was 300 nM.

In the case of C/N=C(/S)C1(c2cccnc2)CCCC/C1=C\COc1ccc([N+](=O)[O-])cc1 (centres undefined), the IC90 is reported as 100 nM.

C/N=C(/S)C1(c2cccnc2)CCCC/C1=C\C=N\OCc1ccc(F)cc1 (centres undefined) was tested, and the IC90 was 100 nM.

For C/N=C(/S)[C@@]1(c2cccnc2)CCCC[C@@H]1CCOC(=O)c1ccccc1, the IC90 was 30 nM.

Molecule C/N=C(/S)[C@@]1(c2cccnc2)CCCC[C@@H]1CCOC(C)=O has an IC90 of 30 nM.

C/N=C(/S)[C@@]1(c2cccnc2)CCCC[C@@H]1C/C=C/c1ccc(F)cc1 gave an IC90 of 10 nM.

Molecule C/N=C(/S)[C@@]1(c2cccnc2)CCCC[C@@H]1C/C=C/c1ccccc1 has an IC90 of 100 nM.

Molecule C/N=C(/S)C1(c2cccnc2)CCCC/C1=C\COc1ccccc1 (centres undefined) has an IC90 of 65 nM.

C/N=C(/S)C1(c2cccnc2)CCCC/C1=C\CO (centres undefined) was tested, and the IC90 was 10000 nM.
